# Screening results (PubChem)
# E-selectin induc = induces E-selectin expression in human endothelial cells. activation, % at 7.58 µM. P16581. HUVEC E-selectin immunofluorescence imaging; normalized: neutral wells 0, TNF-alpha wells 100. AID 686992. 0.37% of 260,000 active;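 active = mean E-selectin-positive cell signal at least 10% of the positive control, reached in at least 60% of replicates, without over 20% cell loss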
# Target sequence (P16581 whole entry, looked up): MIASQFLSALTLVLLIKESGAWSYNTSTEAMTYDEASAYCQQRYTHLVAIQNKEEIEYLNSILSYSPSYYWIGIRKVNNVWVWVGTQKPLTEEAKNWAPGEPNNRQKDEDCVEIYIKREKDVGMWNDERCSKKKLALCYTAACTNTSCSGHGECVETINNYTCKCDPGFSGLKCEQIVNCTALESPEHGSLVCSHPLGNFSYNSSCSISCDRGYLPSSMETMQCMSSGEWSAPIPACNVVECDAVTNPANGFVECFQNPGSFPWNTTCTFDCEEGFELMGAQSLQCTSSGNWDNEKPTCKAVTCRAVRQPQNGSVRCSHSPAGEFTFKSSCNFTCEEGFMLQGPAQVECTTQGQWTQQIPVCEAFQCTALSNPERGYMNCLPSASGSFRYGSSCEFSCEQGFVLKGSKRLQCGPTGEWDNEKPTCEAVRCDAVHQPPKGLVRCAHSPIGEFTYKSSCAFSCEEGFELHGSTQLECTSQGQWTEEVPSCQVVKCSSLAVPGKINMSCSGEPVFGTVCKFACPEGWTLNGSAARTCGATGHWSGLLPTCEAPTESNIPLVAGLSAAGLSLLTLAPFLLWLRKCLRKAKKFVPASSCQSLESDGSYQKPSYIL
#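 material = human umbilical vein endothelial cells (HUVEC), E-selectin induction | quantity = 3,000 cells/well | medium = EGM-2 growth medium on 0.1% gelatin-coated wells | technique = immunofluorescence imaging | read-out basis = % PE-positive cells | control set = TNF-alpha positive control, DMSO neutral control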
# EWS-Fli inh = EWS/Fli transcriptional activity inhibition; inhibition, % at 12.6 µM; A673 NR0B1-luciferase reporter, viability-normalised; 0.67% of 350,000 active;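 active = mean inhibition of at least 50% after viability correction, with every replicate also passing that limit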;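 also: firefly luciferase signal divided by Alamar Blue viability fluorescence both relative to DMSO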
# LGR2 antag = Drosophila LGR2 receptor signaling inhibition; HEK293 LGR2, CRE-luciferase, bursicon-stimulated, 4 h; inhibition, % at 9.99 µM; 0.35% of 380,000 active; AID 720647;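 active = drop in luminescence signal, shown as inhibition above about 50% in the replicate tests, limit read from the data, passing the limit was not always enough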;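 also: agonist challenge used bursicon conditioned medium at about half maximal strength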
# Ecoli rRNA inh = inhibits bacterial ribosomal RNA function over humanized ribosomes; E. coli WT GFP vs humanized-ribosome RFP mutants, fluorescence, 24 h; active compounds read low; DMSO median 0, no signal -100; GFP signal change (wild-type ribosome), % (no concentration beside the values); 1.6% of 350,000 active;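 active = significant combined selectivity score with lowered wild-type GFP, culture density cut under 30%, mutant RFP and density less affected; inactive = any of these conditions unmet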
# An asterisk follows results filed as active; ? = inconclusive; / = not tested or not shown. Shown are actives, neighbours in structure and some others; about 2.4% of the full set was active somewhere.
SMILES,E-selectin induc,EWS-Fli inh,LGR2 antag,Ecoli rRNA inh
Cc1nnn(C23C[C@@H]4C[C@@H](CC(C(=O)N5CCN(c6ccccc6)CC5)(C4)C2)C3)n1,0,9,/,-31*
COc1cccc(NC(=O)Nc2nc(-c3ccc(OC)c(OC)c3)cs2)c1,0,65*,?,5
COC(=O)c1ccsc1NC(=O)C1COc2ccccc2O1 (stereo unspecified),0,-12,-6,-32*
O=C(Nc1cccc(Cl)c1)N1N=CCC1c1ccccc1 (stereo unspecified),0,-11,-12,-27*
C[C@H]1CN([C@@H](C)CO)C(=O)c2cccc(NC(=O)Nc3ccc(F)cc3)c2O[C@@H]1CN(C)C(=O)NC1CCCCC1,69*,-3,5,-1
O=C(c1ccc(F)cc1)N1CC[C@@H]2[C@@H](CO)Nc3ccc(C#CC4CC4)cc3[C@@H]21,/,/,/,4
C=CCn1c(C)cc(C(=O)CSc2nc3ccccc3[nH]2)c1C,/,/,60*,/
Cc1ccccc1NC(=O)c1ccc(F)c(S(=O)(=O)N2CCN(c3ccccn3)CC2)c1,/,18,2,16
O=C1c2ccccc2C(c2nnnn2-c2ccc3c(c2)OCCO3)N1CCc1ccccc1F (stereo unspecified),1,-14,-7,-34*
Cc1noc(C)c1NC(=O)Nc1ccc2c(c1)CC(=O)N([C@H](C)CO)C[C@@H](C)[C@H](CN(C)C(=O)NC1CCCCC1)O2,0,-1,1,1
Cc1noc(C)c1S(=O)(=O)N(C)C[C@@H]1Oc2ccc(NC(=O)Nc3ccc(F)cc3)cc2CC(=O)N([C@H](C)CO)C[C@H]1C,45*,-4,-6,-7
Nc1cc(Cl)ccc1Oc1ccc2ccccc2c1,/,-32,-22,-24*
C[C@H]1CN([C@@H](C)CO)C(=O)c2ccccc2-c2ccccc2CO[C@H]1CN(C)S(=O)(=O)c1ccc(Cl)cc1,0,0,24,-4
O=C(NCCc1ccccc1)C1Cc2c(-c3ccc4c(c3)OCO4)ccnc2O1 (stereo unspecified),1,-4,0,-2
C[C@@H]1CCCCO[C@@H](CN(C)Cc2ccccc2)[C@@H](C)CN([C@@H](C)CO)C(=O)c2cc(NC(=O)c3ccncc3)ccc2O1,0,/,4,0
CC1Oc2ccccc2C=C1/C=N/Nc1ccc(C(=O)O)cc1 (stereo unspecified),-3,-43,-94,-23*
O=C(O)CC1(CC(=O)NCc2ccc(-c3cccs3)cc2)CCCCC1,0,-4,2,-20*
NNC(=O)C(=O)Nc1ccc(Cl)c(Cl)c1,1,-2,6,-1
O=C1C=CC2(C=C1)O[C@H](Cc1ccccc1)[C@@H](Cc1ccccc1)O2,0,49,98*,-14
N#CC1=C(N)Oc2cc(N)ccc2C1c1ccccc1F (stereo unspecified),1,55*,1,0
CCN1CCN(Cc2ccc(NC(=O)c3cc(NC(=O)c4cncc(-c5cccs5)c4)cc(OC)c3)cc2C(F)(F)F)CC1,/,64*,30,/
C[C@H](CO)N1C[C@H](C)[C@H](CN(C)Cc2ccc3c(c2)OCO3)Oc2ccc(NC(=O)Cn3cnnn3)cc2C1=O,39*,-52,-16,2
CCOc1cc(C2C3=C(CCCC3=O)Nc3nc(C(=O)OC)nn32)ccc1OC (stereo unspecified),/,/,12,/
COc1ccc(NS(=O)(=O)c2cc(N)ccc2N2CCOCC2)cc1,/,0,-8,-5
Cc1ccn2cc(-c3cccc(S(=O)(=O)N4CCCCC4)c3)nc2c1,/,/,-8,-44*
SMILES,E-selectin induc,EWS-Fli inh,LGR2 antag,Ecoli rRNA inh
COc1ccc(S(=O)(=O)N[C@H]2CC[C@@H](CC(=O)N3CCC(Cc4ccccc4)CC3)O[C@@H]2CO)cc1,-1,/,1,-1
CC1=C(C#N)C(=O)NC(=O)/C1=C\c1ccc(-c2cc(C)c(C)cc2[N+](=O)[O-])o1,/,11,10,-34*
COCC#Cc1ccc2c(c1)O[C@H](CN(C)CC1CCOCC1)[C@H](C)CN([C@H](C)CO)S2(=O)=O,0,-11,-16,4
Nc1cccn2c(-c3ccc(Cl)c(Cl)c3)cnc12,/,-117,-106,-26*
CCOC(=O)C1=CCC(c2ccc(CC)cc2)N(S(=O)(=O)c2ccc(C)cc2)C1 (stereo unspecified),0,-8,20,13
CC(C)[C@@H]1CC=CC[C@H](C)Oc2ccccc2C(=O)N(C)[C@@H](C)C(=O)N1 (mixture of isomers),/,/,/,0
Cc1ccc(S(=O)(=O)Oc2ccccc2/C=N/Nc2ccc(C(=O)O)cc2)cc1,-3,-8,15,-33*
CCCCCCN(C(=O)CCCCCN1C(=O)NC(c2cccc([N+](=O)[O-])c2)C(C(=O)OCc2ccccc2)=C1C)C(C(=O)NCCCC)c1ccc(OCC(=O)OC)c(C(=O)OC)c1 (stereo unspecified),0,69*,-13,15
CCCNC(=O)Nc1ccc2c(c1)C(=O)N(C)[C@H]1CC[C@@H](CC(=O)NCc3ccccc3)O[C@@H]1CO2,0,3,12,-2
O=C(NNC(=O)c1cc2ccccc2o1)c1ccncc1,0,0,-2,-2
O=S(=O)(Nc1ccc(C(O)(C(F)(F)F)C(F)(F)F)cc1)c1cccc2cccnc12,0,9,-14,-36
COc1ccc(C(=O)/C=C2/C(=O)Nc3ccccc32)c(OC)c1,0,59*,?,-14
C[C@H]1CN([C@@H](C)CO)C(=O)c2c(c3ccccc3n2C)-c2ccccc2CO[C@@H]1CN(C)C(=O)CCN(C)C,0,-8,-19,2
COc1ccc(-c2csc(-c3ccc(O)cc3)n2)cc1,2,17,-106,-28*
C[C@@H]1CN([C@@H](C)CO)C(=O)c2cccc(NC(=O)CCCCCC(=O)Nc3ccccc3N)c2O[C@@H]1CN(C)Cc1ccc(Cl)c(Cl)c1,-3,35,28,-7
c1ccc(-c2ccc(-c3nc(-c4ccccn4)no3)cc2)cc1,/,87*,102*,10
O=C(/C=C/c1ccccc1)CC(O)(c1ccccc1)C(F)(F)C(F)F (stereo unspecified),/,66*,?,-32*
Cc1ccc(S(=O)(=O)N2[C@@H](c3ccc(Cl)cc3)C(C(=O)O)=CC[C@H]2c2cccs2)cc1,0,-4,-9,-29*
O=C(OCc1cccc(Cl)c1)c1cc([N+](=O)[O-])ccc1N1CCOCC1,2,-7,5,-17
C[C@@H]1CN([C@H](C)CO)C(=O)Cc2cc(NC(=O)Nc3cccc4ccccc34)ccc2O[C@@H]1CN(C)Cc1ccc2c(c1)OCO2,/,16,8,-5
Cc1c(/C(O)=C2/C(=O)C(=O)N(Cc3cccnc3)C2c2ccccn2)cnn1-c1ccccc1 (stereo unspecified),/,27,87*,25
CN1c2ccc(-c3cccc(C#N)c3)cc2[C@@H]2[C@@H](CCN2C(=O)C2CC2)[C@H]1CO,0,9,-2,3
COc1ccc(C(=O)/C=C2/C(=O)Nc3ccccc32)cc1,0,30,-7,8
CC(C)NC(=O)Nc1cccc2c1O[C@H](CN(C)Cc1ccc(Cl)c(Cl)c1)[C@@H](C)CN([C@@H](C)CO)C2=O,53*,/,-4,-6
CO[C@@H]1CN(C)C(=O)c2ccc(NS(=O)(=O)c3cccc(F)c3)cc2OC[C@@H](C)N(C(=O)Cc2cccnc2)C[C@H]1C,0,4,0,0
Cc1noc(C)c1S(=O)(=O)N(C)C[C@@H]1OCCCC[C@H](C)Oc2ccc(NS(=O)(=O)c3ccccc3)cc2C(=O)N([C@H](C)CO)C[C@H]1C,/,-5,10,-1
Cc1cc(C(=O)Nc2ccc(Cl)cc2)n(-c2ccccc2)n1,41*,-25,-12,-2
